Laboratory results published in ChEMBL document CHEMBL2390849, “Glycosylation enhances the anti-migratory activities of isomalyngamide A analogs” (Eur J Med Chem, 2013).
The source made the active and inactive calls. The calls are words filed in the database; no cut-off is given here.

Legend:
[1] = test system: MDA-MB-231; test: Inhibition of human MDA-MB-231 cell invasion at 20 to 30 uM after 24 hrs by Transwell assay; assay type: functional, cell-based
How it was run: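 Transwell inserts with 8 µm pores precoated with Matrigel. Cells seeded at 8 × 10^4 cells/mL in serum-free medium with compound or DMSO, 24 h. Lower wells hold 5% FBS-containing medium as chemoattractant. Invaded cells fixed and stained, then counted in three random fields. Run in triplicate, expressed as percent of untreated control.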

[2] = test system: MDA-MB-231; test: Antimigratory activity against human MDA-MB-231 cells at 25 uM after 24 hrs by scratch wound healing assay; assay type: functional, cell-based
How it was run: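 Cells grown overnight at 37 °C to a confluent monolayer in duplicate wells, then scratched with a pipette tip. Migration into the wound photographed at 0 and 24 h at 100× magnification.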

[3] = test system: MDA-MB-231; test: Cytotoxicity against human MDA-MB-231 cells at 10 to 30 uM after 48 hrs by MTT assay; assay type: functional, cell-based
[4] = test system: MDA-MB-231; test: Inhibition of human MDA-MB-231 cell adhesion to fibronectin at 10 to 30 uM after 48 hrs by crystal violet staining-based spectrophotometric analysis relative to control; assay type: functional
How it was run: (§1)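 Cells pretreated 48 h with compound, trypsinized, and resuspended at 2 × 10^5 cells/mL in DMEM with 0.1% BSA. Added to wells coated overnight at 4 °C with fibronectin or collagen IV ([…] as printed), then blocked with 0.1% BSA. Adhesion 60 min at 37 °C. Adherent cells fixed in 10% formaldehyde and stained with 0.05% crystal violet. Dye extracted, A595 read. Reported as percent of untreated control, triplicate.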

[5] = test system: MDA-MB-231; test: Effect on RAC1 expression level in human MDA-MB-231 cells at 10 to 30 uM after 24 hrs by Western blotting analysis; assay type: functional, cell-based
How it was run: (§2)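 Cells treated 24 h with the indicated concentrations. Lysates immunoblotted with antibodies to total FAK, phospho-FAK (Y397), total paxillin and Rac1, with β-actin as internal control. Bands detected by enhanced chemiluminescence.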

[6] = target: Focal adhesion kinase 1 (Homo sapiens) (UniProt Q05397); test: Inhibition of FAK phosphorylation at Tyr397 in human MDA-MB-231 cells after 24 hrs by Western blotting analysis; assay type: cell-based; how it was run: as §2
[7] = test system: MDA-MB-231; test: Antimigratory activity against human MDA-MB-231 cells after overnight incubation by Boyden chamber assay; assay type: functional, cell-based
How it was run: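 Boyden chamber (8 µm polycarbonate membrane coated with Matrigel, […] as printed). Cells trypsinized into serum-free medium at 2.5 × 10^5 cells/mL containing test agent, placed in upper chamber. Lower chamber holds medium with 5% FBS as chemoattractant. Overnight at 37 °C. Transmigrated cells fixed in methanol, Giemsa-stained, counted in three random fields. IC50 is the mean of three independent experiments.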

[8] = test system: MDA-MB-231; test: Effect on paxillin expression level in human MDA-MB-231 cells after 24 hrs by Western blotting analysis; assay type: functional, cell-based; how it was run: as §2
[9] = test system: MDA-MB-231; test: Effect on FAK expression level in human MDA-MB-231 cells at 10 to 30 uM after 24 hrs by Western blotting analysis; assay type: functional, cell-based; how it was run: as §2
[10] = test system: MDA-MB-231; test: Inhibition of human MDA-MB-231 cell adhesion to collagen 4 after 48 hrs by crystal violet staining-based spectrophotometric analysis; assay type: functional; how it was run: as §1
[11] = test system: MDA-MB-231; test: Inhibition of human MDA-MB-231 cell adhesion to fibronectin after 48 hrs by crystal violet staining-based spectrophotometric analysis; assay type: functional; how it was run: as §1
[12] = test system: MDA-MB-231; test: Inhibition of human MDA-MB-231 cell adhesion to fibronectin at 30 uM after 48 hrs by crystal violet staining-based spectrophotometric analysis relative to control; assay type: functional; details: MDA-MB-231, 48 h; how it was run: as §1
[13] = test system: MDA-MB-231; test: Inhibition of human MDA-MB-231 cell adhesion to fibronectin at 20 uM after 48 hrs by crystal violet staining-based spectrophotometric analysis relative to control; assay type: functional; details: MDA-MB-231, 48 h; how it was run: as §1
[14] = test system: MDA-MB-231; test: Inhibition of human MDA-MB-231 cell adhesion to fibronectin at 10 uM after 48 hrs by crystal violet staining-based spectrophotometric analysis relative to control; assay type: functional; details: MDA-MB-231, 48 h; how it was run: as §1

Chain of Focal adhesion kinase 1 (Homo sapiens) (Q05397 2-1052 limits assumed): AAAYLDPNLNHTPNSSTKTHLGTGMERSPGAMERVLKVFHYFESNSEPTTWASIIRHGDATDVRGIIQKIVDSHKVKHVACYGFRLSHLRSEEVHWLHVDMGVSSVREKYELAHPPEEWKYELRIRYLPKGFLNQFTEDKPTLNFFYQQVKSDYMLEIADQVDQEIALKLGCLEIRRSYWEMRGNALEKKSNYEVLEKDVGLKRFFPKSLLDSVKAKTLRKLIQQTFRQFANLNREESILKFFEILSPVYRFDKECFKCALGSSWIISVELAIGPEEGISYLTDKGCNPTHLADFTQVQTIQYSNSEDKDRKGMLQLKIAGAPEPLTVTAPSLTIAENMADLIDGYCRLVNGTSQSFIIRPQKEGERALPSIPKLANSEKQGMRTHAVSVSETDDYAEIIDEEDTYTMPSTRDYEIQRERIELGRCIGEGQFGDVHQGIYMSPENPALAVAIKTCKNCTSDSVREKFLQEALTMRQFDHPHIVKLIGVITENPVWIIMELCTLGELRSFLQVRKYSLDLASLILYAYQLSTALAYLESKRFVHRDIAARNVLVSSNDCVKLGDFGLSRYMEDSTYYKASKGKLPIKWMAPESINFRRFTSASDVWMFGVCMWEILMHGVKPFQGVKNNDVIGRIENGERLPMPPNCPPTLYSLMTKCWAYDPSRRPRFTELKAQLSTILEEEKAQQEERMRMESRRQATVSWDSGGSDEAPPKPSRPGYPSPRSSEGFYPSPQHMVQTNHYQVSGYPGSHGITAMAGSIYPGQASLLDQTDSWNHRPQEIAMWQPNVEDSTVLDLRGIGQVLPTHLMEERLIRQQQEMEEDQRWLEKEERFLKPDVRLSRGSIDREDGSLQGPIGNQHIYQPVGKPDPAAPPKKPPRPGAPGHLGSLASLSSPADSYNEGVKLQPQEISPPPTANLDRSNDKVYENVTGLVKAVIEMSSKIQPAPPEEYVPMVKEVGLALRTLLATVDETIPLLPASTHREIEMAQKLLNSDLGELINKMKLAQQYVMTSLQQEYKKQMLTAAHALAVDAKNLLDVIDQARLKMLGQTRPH

CCCCCCCCCCCCCC(=O)NCCNC(=O)C(C)(C)C(=O)NCC(=O)O
inhibition [1]: Active
Activity [2]: Active
Activity [3]: inactive
inhibition [4]: Active

CCCCCCCCCCCCCC(=O)NCCNC(=O)C(C)(C)C(=O)NCCO[C@H]1O[C@H](COC(C)=O)[C@@H](OC(C)=O)[C@H](OC(C)=O)[C@@H]1OC(C)=O
Activity [5]: inactive
inhibition [6]: Dose-dependent effect
inhibition [1]: Active
Activity [2]: Active
Activity [7]: Dose-dependent effect
IC50 [7]: 11.7 µM
Activity [3]: inactive
Activity [8]: Dose-dependent effect
Activity [9]: inactive
inhibition [10]: Dose-dependent effect
inhibition [11]: Dose-dependent effect

CCCCCCCCCCCCCC(=O)NCCNC(=O)C(C)(C)C(=O)NCCO[C@@H]1O[C@H](COC(C)=O)[C@@H](O[C@@H]2O[C@H](COC(C)=O)[C@H](OC(C)=O)[C@H](OC(C)=O)[C@H]2OC(C)=O)[C@H](OC(C)=O)[C@H]1OC(C)=O
inhibition [1]: Active
Activity [2]: Active
IC50 [7]: > 50 µM
Activity [3]: inactive
inhibition [10]: Dose-dependent effect
inhibition [11]: Dose-dependent effect

CCCCCCCCCCCCCC(=O)NCCNC(=O)C(C)(C)C(=O)NCCO[C@@H]1O[C@H](COC(C)=O)[C@H](OC(C)=O)[C@H](OC(C)=O)[C@H]1OC(C)=O
adhesion % at 30 µM [12]: 58%
Activity [5]: inactive
inhibition [6]: Dose-dependent effect
inhibition [1]: Active
Activity [2]: Active
Activity [7]: Dose-dependent effect
IC50 [7]: 11.8 µM
Activity [3]: inactive
Activity [8]: Dose-dependent effect
Activity [9]: inactive
inhibition [10]: Dose-dependent effect
adhesion % at 20 µM [13]: 69%
adhesion % at 10 µM [14]: 79%
inhibition [11]: Dose-dependent effect
